From ChEMBL document CHEMBL5223160, “Lipase-Catalyzed Synthesis and Biological Evaluation of N-Picolineamides as Trypanosoma cruzi Antiproliferative Agents” (ACS Med Chem Lett, 2023)
Activity calls are given as the source filed them. The rule behind the calls is not given here.

Assays:
Vero = assay: Cytotoxicity against african green monkey Vero cells at 10 to 600 uM incubated for 72 hrs by resazurin dye based fluorescence assay; assay type: toxicity, cell-based; conditions: chlorocebus sabaeus, dose 10-600 µM
In short: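 Vero cells were exposed to compounds at 10–600 μM for 72 h at 37 °C. Viability was read by resazurin fluorescence at 590 nm. CC50 was taken as the concentration reducing cell proliferation by 50%, reported ± standard deviation.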

Trypanosoma cruzi [1] = assay: Antitrypanosomal activity against GFP-expressing intracellular Trypanosoma cruzi Y trypomastigotes infected in african green monkey Vero cells assessed as decrease in infection level incubated for 72 hrs by fluorescence based microplate reader analysis; assay type: functional, organism-based
In short: (§1)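 Vero cells infected with GFP-expressing T. cruzi Y-strain parasites. After parasite removal, compounds were added at one-tenth of their Vero CC50. At 72 h postinfection, cells were lysed and parasite fluorescence was read. Percentage of infected cells and amastigotes per 100 cells were also determined, with nifurtimox as reference.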

Trypanosoma cruzi [2] = assay: (§2) Antitrypanosomal activity against GFP-expressing intracellular Trypanosoma cruzi Y trypomastigotes infected in african green monkey Vero cells assessed as decrease in number of amastigotes/100 cells incubated for 72 hrs by fluorescence based microplate reader analysis; assay type: functional, organism-based; in short: as §1
Trypanosoma cruzi [3] = assay: as §2, with “reduction” for “decrease”, “infected cell percentage at 20 uM” for “number of amastigotes/100 cells”, “hrs in the presence of nifurtimox” for “hrs”; assay type: functional, organism-based
In short: (§3)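 GFP T. cruzi Y-infected Vero cells were cotreated after parasite removal with nifurtimox at 35 μM plus test compound at 20 μM or 40 μM. At 72 h postinfection, percentage of infected cells was determined against nontreated infected controls. Significance was set at p < 0.05.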

Trypanosoma cruzi [4] = assay: Antitrypanosomal activity against GFP-expressing intracellular Trypanosoma cruzi Y trypomastigotes infected in african green monkey Vero cells assessed as inhibition of parasite proliferation incubated for 72 hrs by fluorescence based microplate reader analysis
Trypanosoma cruzi [5] = assay: as §2, with “reduction” for “decrease”, “infected cell percentage at 40 uM” for “number of amastigotes/100 cells”, “hrs in the presence of nifurtimox” for “hrs”; assay type: functional, organism-based; in short: as §3

| SMILES | Activity (Vero) | other results |
| --- | --- | --- |
| CCCCCC(=O)NCc1ccncc1 | Non-Toxic |  |
| CCCCCCCCC/C=C\CCCCCCC(=O)O | Toxic |  |
| CCCCCCCC/C=C/CCCCCCCC(=O)NCc1cccnc1 | Non-Toxic |  |
| CC/C=C/C/C=C/C/C=C/CCCCCCCC(=O)O | Toxic |  |
| CCCCCCCCCCCCCCCCCC(=O)NCc1ccncc1 | Non-Toxic |  |
| CCCCCCCC/C=C\CCCCCCCC(=O)NCc1ccccn1 | Non-Toxic |  |
| CCCCCCCCCCCCCCCCCC(=O)NCc1cccnc1 | Non-Toxic |  |
| CCCCCCCCCCCCCCCC(=O)NCc1ccncc1 | Non-Toxic |  |
| CC/C=C\C/C=C\C/C=C\CCCCCCCC(=O)NCc1cccnc1 | Non-Toxic |  |
| CC(=O)NCc1ccncc1 | Non-Toxic |  |
| CCCCCCCC/C=C/CCCCCCCC(=O)NCc1ccncc1 | Non-Toxic |  |
| CCCCCCCCCCCC(=O)NCc1cccnc1 | Non-Toxic |  |
| CCCCC/C=C/C/C=C/CCCCCCCC(=O)O | Toxic |  |
| CCCCC/C=C\C/C=C\CCCCCCCC(=O)NCc1cccnc1 | Non-Toxic |  |
| CC/C=C\C/C=C\C/C=C\CCCCCCCC(=O)NCc1ccccn1 | Non-Toxic |  |
| CCCCCCCC/C=C\CCCCCCCC(=O)NCc1cccnc1 | Non-Toxic |  |
| CCCCCCCCCCCCCCCCCC(=O)NCc1ccccn1 | Non-Toxic | Activity (Trypanosoma cruzi [1]): Active; Activity (Trypanosoma cruzi [2]): Active; Activity (Trypanosoma cruzi [3]): Active; IC50 (Trypanosoma cruzi [4]): 16.4 µM |
| CCCCCCCCCCCC(=O)NCc1ccccn1 | Non-Toxic | IC50 (Trypanosoma cruzi [4]): > 100 µM |
| CCCCCCCC/C=C/CCCCCCCC(=O)NCc1ccccn1 | Non-Toxic | Activity (Trypanosoma cruzi [1]): Active; Activity (Trypanosoma cruzi [2]): Active; Activity (Trypanosoma cruzi [5]): Active; IC50 (Trypanosoma cruzi [4]): 47.6 µM |
| CCCCC/C=C\C/C=C\CCCCCCCC(=O)NCc1ccccn1 | Non-Toxic |  |
| CCCCCCCCCCCC(=O)NCc1ccncc1 | Non-Toxic |  |
